Results taken from ChEMBL document CHEMBL4765453, “Phenanthrolinic analogs of quinolones show antibacterial activity against M. tuberculosis” (Eur J Med Chem, 2020).
In brackets after ≈: the same amount, converted by molar mass. Activity calls are given as the source filed them. No cut-off for these calls is given here.

Tests used:
[1] = test system: Mycobacterium tuberculosis; assay: Antitubercular activity against Mycobacterium tuberculosis H37Rv measured after 7 days by resazurin microtiter assay; format: functional; conditions: 168 h, time 7 day
Summary of the method: (§1)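 Resazurin microtiter assay with two-fold drug dilutions in complete 7H9 broth. Exponential-phase cells are diluted to a final OD600 of 0.005 in 7H9 without Tween. Incubation is 7 days at 37°C, then 0.01% resazurin is added and plates are held 24 h more. MIC is the lowest concentration preventing the blue-to-pink change. Each MIC is determined three times in duplicate experiments.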

[2] = test system: Mycolicibacterium smegmatis; assay: Antibacterial activity against Mycobacterium smegmatis measured after 7 days by resazurin microtiter assay; format: functional; conditions: 168 h, time 7 day; summary of the method: as §1
Mycolicibacterium aurum = assay: Antibacterial activity against Mycobacterium aurum measured after 7 days by resazurin microtiter assay; format: functional; conditions: 168 h, time 7 day; summary of the method: as §1
Mycobacterium marinum = assay: Antibacterial activity against Mycobacterium marinum measured after 7 days by resazurin microtiter assay; format: functional; conditions: 168 h, time 7 day; summary of the method: as §1
Pseudomonas aeruginosa = assay: Antibacterial activity against Pseudomonas aeruginosa measured after 7 days by resazurin microtiter assay; format: functional; conditions: 168 h, time 7 day
Acinetobacter baumannii = assay: Antibacterial activity against Acinetobacter baumannii measured after 7 days by resazurin microtiter assay; format: functional; conditions: 168 h, time 7 day
Klebsiella aerogenes = assay: Antibacterial activity against Enterobacter aerogenes measured after 7 days by resazurin microtiter assay; format: functional; conditions: 168 h, time 7 day
Enterobacter cloacae = assay: Antibacterial activity against Enterobacter cloacae measured after 7 days by resazurin microtiter assay; format: functional; conditions: 168 h, time 7 day
Staphylococcus aureus = assay: Antibacterial activity against Staphylococcus aureus measured after 7 days by resazurin microtiter assay; format: functional; conditions: 168 h, time 7 day
Klebsiella pneumoniae = assay: Antibacterial activity against Klebsiella pneumoniae measured after 7 days by resazurin microtiter assay; format: functional; conditions: 168 h, time 7 day
Vero = assay: Cytotoxicity against African green monkey Vero cells assessed as reduction in cell viability measured after 24 to 48 hrs by Celltiter-glo assay; format: cell-based, Chlorocebus sabaeus; conditions: for Activity: chlorocebus sabaeus, vero, time 24-48 hrs
Summary of the method: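 Vero cells are grown in DMEM with 10% FBS and seeded at 25000 cells/well. Compound is added at 1% final DMSO, with 24 and 48 h incubation. ATP is read by CellTiter-Glo luminescence. IC50 is the concentration giving a 50% drop in ATP signal versus the DMSO control.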

Macrophage = assay: Cytotoxicity against human macrophages assessed as reduction in cell viability measured after 6 days by Celltiter-glo assay; format: cell-based; conditions: 144 h; for Activity: human, macrophage, time 6 day
Summary of the method: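 Infected human macrophages, with or without drug, are incubated 6 days. Viability is checked by visual inspection and by CellTiter-Glo ATP luminescence.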

[3] = test system: Mycobacterium tuberculosis; assay: Antitubercular activity against Mycobacterium tuberculosis H37Rv infected in human macrophages assessed as intracellular bacterial load at 0.5 MIC measured after 6 days (reference value: 5.57 to 6.43 logCFU/ml); format: functional, Macrophage; conditions: time 6 day
[4] = test system: Mycobacterium tuberculosis; assay: Antitubercular activity against Mycobacterium tuberculosis H37Rv infected in human macrophages assessed as intracellular bacterial load at MIC measured after 6 days (reference value: 5.57 to 6.43 logCFU/ml); format: functional, Macrophage; conditions: time 6 day
[5] = test system: Mycobacterium tuberculosis; assay: Antitubercular activity against Mycobacterium tuberculosis H37Rv infected in human macrophages assessed as intracellular bacterial load at 2 times MIC measured after 6 days (reference value: 5.57 to 6.43 logCFU/ml); format: functional, Macrophage; conditions: time 6 day
[6] = test system: Mycobacterium tuberculosis; assay: Antitubercular activity against Mycobacterium tuberculosis H37Rv infected in human macrophages assessed as intracellular bacterial load at 4 times MIC measured after 6 days (reference value: 5.57 to 6.43 logCFU/ml); format: functional, Macrophage; conditions: time 6 day
[7] = test system: Mycobacterium tuberculosis; assay: Antitubercular activity against Mycobacterium tuberculosis XDR measured after 7 days by resazurin microtiter assay; format: functional; conditions: 168 h, time 7 day; summary of the method: as §1
[8] = Solubility of compound in water; format: physicochemical; conditions: buffer
[9] = test system: Escherichia coli ATCC 25922; assay: Inhibition of DNA gyrase in Escherichia coli ATCC 25922 assessed as elongation of bacterial cells at 2.5 ug/ml measured after 1.5 hrs by DAPI/FM 4-64 staining based confocal fluorescence microscopic analysis; conditions: dose 2.5 µg/ml
Summary of the method: (§2)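 E. coli ATCC 25922 is grown in LB, and exponential cultures are treated 1.5 h at 37°C. Cells are washed in PBS, fixed 10 min in 4% PFA, and stained 20 min at room temperature with 2 µg/mL DAPI plus 1 µg/mL FM 4-64. Imaging is by confocal microscopy with a 60x oil objective.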

[10] = test system: Escherichia coli ATCC 25922; assay: Inhibition of DNA gyrase in Escherichia coli ATCC 25922 assessed as appearance of filamentous bacterial cells at 2.5 ug/ml measured after 1.5 hrs by DAPI/FM 4-64 staining based confocal fluorescence microscopic analysis; conditions: dose 2.5 µg/ml; summary of the method: as §2
[11] = test system: Escherichia coli ATCC 25922; assay: Inhibition of DNA gyrase in Escherichia coli ATCC 25922 assessed as change in DNA morphology at 2.5 ug/ml measured after 1.5 hrs by DAPI/FM 4-64 staining based confocal fluorescence microscopic analysis; conditions: dose 2.5 µg/ml; summary of the method: as §2
[12] = test system: Mycolicibacterium smegmatis; assay: Inhibition of DNA gyrase in Mycobacterium smegmatis assessed as elongation of bacterial cells at 2.5 ug/ml measured after 6 hrs by DAPI/FM 4-64 staining based confocal fluorescence microscopic analysis; conditions: dose 2.5 µg/ml
Summary of the method: (§3)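 M. smegmatis is grown in 7H9, and exponential cultures are treated 6 h at 37°C. Cells are fixed 10 min in 4% PFA in PBS and stained 20 min at room temperature with 2 µg/mL DAPI and 1 µg/mL FM 4-64. Imaging is by confocal microscopy with a 60x oil objective.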

[13] = test system: Mycolicibacterium smegmatis; assay: Inhibition of DNA gyrase in Mycobacterium smegmatis assessed as segmentation of bacterial cells at 2.5 ug/ml measured after 6 hrs by DAPI/FM 4-64 staining based confocal fluorescence microscopic analysis; conditions: dose 2.5 µg/ml; summary of the method: as §3

For `CCOC(=O)c1cn(CC)c2c(cc([N+](=O)[O-])c3cccnc32)c1=O`, the MIC90 [1] was 4.99 µM (≈ 1.7 µg/mL), the MIC90 [2] was greater than 100 µM and the MIC90 (Mycolicibacterium aurum) was greater than 100 µM. For the same compound, the MIC90 (Mycobacterium marinum) was 0.61 µM (≈ 0.208 µg/mL), the MIC90 (Pseudomonas aeruginosa) was greater than 100 µM and the MIC90 (Acinetobacter baumannii) was greater than 100 µM. It also gave an MIC90 (Klebsiella aerogenes) of 314 µM (≈ 107 µg/mL), an MIC90 (Enterobacter cloacae) greater than 275 µM and an MIC90 (Staphylococcus aureus) of 19.6 µM (≈ 6.69 µg/mL). The MIC90 (Klebsiella pneumoniae) was greater than 275 µM, the Activity (Vero) was “Non-Toxic” and the Activity (Macrophage) was “Non-Toxic”. For the same compound, the Activity [3] was 4.42 log10CFU/ml, the Activity [4] was 3.59 log10CFU/ml and the Activity [5] was 3.1 log10CFU/ml. For the same compound, the Activity [6] was 3 log10CFU/ml, the MIC90 [7] was 4.99 µM (≈ 1.7 µg/mL) and the solubility [8] was “Insoluble”.

Compound `Cn1cc(C(=O)O)c(=O)c2cc([N+](=O)[O-])c3cccnc3c21` has an MIC90 [1] of 2.64 µM (≈ 0.79 µg/mL), an MIC90 [2] of 11.2 µM (≈ 3.35 µg/mL) and an MIC90 (Mycolicibacterium aurum) of 11.2 µM (≈ 3.35 µg/mL). The MIC90 (Mycobacterium marinum) was 0.7 µM (≈ 0.209 µg/mL), the MIC90 (Pseudomonas aeruginosa) was greater than 100 µM and the MIC90 (Acinetobacter baumannii) was greater than 100 µM. The MIC90 (Klebsiella aerogenes) was 44.7 µM (≈ 13.4 µg/mL), the MIC90 (Enterobacter cloacae) was greater than 275 µM and the MIC90 (Staphylococcus aureus) was 22.4 µM (≈ 6.69 µg/mL). The MIC90 (Klebsiella pneumoniae) was greater than 275 µM, the Activity (Vero) was “Non-Toxic” and the Activity (Macrophage) was “Non-Toxic”. For the same compound, the Activity [3] was 3.78 log10CFU/ml, the Activity [4] was 3.65 log10CFU/ml and the Activity [5] was 2.77 log10CFU/ml. For the same compound, the Activity [6] was 3.01 log10CFU/ml, the MIC90 [7] was 2.64 µM (≈ 0.79 µg/mL) and the solubility [8] was “Insoluble”. The inhibition [9] was “Active”, the inhibition [10] was “Active” and the inhibition [11] was “Active”. For the same compound, the inhibition [12] was “Active” and the inhibition [13] was “Active”.

For `CCOC(=O)c1cn(CC)c2c(ccc3cccnc32)c1=O`, the MIC90 [1] was 170 µM (≈ 50.3 µg/mL) and the solubility [8] was “Insoluble”.

For `CCOC(=O)c1cn(CC)c2c(cc(Cl)c3cccnc32)c1=O`, the MIC90 [1] was 166 µM (≈ 55 µg/mL) and the solubility [8] was “Insoluble”.

With `CCOC(=O)c1c[nH]c2c(cc([N+](=O)[O-])c3cccnc32)c1=O` the MIC90 [1] was 329 µM (≈ 103 µg/mL) and the solubility [8] was “Insoluble”.

`CCOC(=O)c1cn(C)c2c(cc([N+](=O)[O-])c3cccnc32)c1=O` gave an MIC90 [1] of 1.21 µM (≈ 0.396 µg/mL), an MIC90 [2] greater than 100 µM and an MIC90 (Mycolicibacterium aurum) greater than 100 µM. It also gave an MIC90 (Mycobacterium marinum) of 0.15 µM (≈ 0.0491 µg/mL), an MIC90 (Pseudomonas aeruginosa) greater than 100 µM and an MIC90 (Acinetobacter baumannii) greater than 100 µM. It also gave an MIC90 (Klebsiella aerogenes) of 309 µM (≈ 101 µg/mL), an MIC90 (Enterobacter cloacae) greater than 275 µM and an MIC90 (Staphylococcus aureus) greater than 275 µM. It also gave an MIC90 (Klebsiella pneumoniae) greater than 275 µM, an IC50 (Vero; Chlorocebus sabaeus, Vero) greater than 50 µg/mL and an IC50 (Macrophage; Homo sapiens, Macrophage) greater than 50 µg/mL. For the same compound, the Activity [3] was 4.22 log10CFU/ml, the Activity [4] was 3.63 log10CFU/ml and the Activity [5] was 3.45 log10CFU/ml. The Activity [6] was 3.06 log10CFU/ml, the MIC90 [7] was 1.21 µM (≈ 0.396 µg/mL) and the solubility [8] was “Insoluble”.

With `CCOC(=O)c1c[nH]c2c(ccc3cccnc32)c1=O` the MIC90 [1] was 24 µM (≈ 6.44 µg/mL) and the solubility [8] was “Insoluble”.

For `CCOC(=O)c1cn(C)c2c(ccc3cccnc32)c1=O`, the MIC90 [1] was 182 µM (≈ 51.5 µg/mL) and the solubility [8] was “Insoluble”.

With `CCOC(=O)c1c[nH]c2c(ccc3c([N+](=O)[O-])cc[n+]([O-])c32)c1=O` the MIC90 [1] was 39.5 µM (≈ 13 µg/mL) and the solubility [8] was “Insoluble”.

With `CCn1cc(C(=O)O)c(=O)c2ccc3cccnc3c21` the MIC90 [1] was 47.1 µM (≈ 12.6 µg/mL) and the solubility [8] was “Insoluble”.

In the case of `O=C(O)c1c[nH]c2c(ccc3cccnc32)c1=O`, the MIC90 [1] is reported as 112 µM (≈ 27 µg/mL) and the solubility [8] is reported as “Insoluble”.

With `Cn1cc(C(=O)NN)c(=O)c2cc([N+](=O)[O-])c3cccnc3c21` the MIC90 [1] was 20.8 µM (≈ 6.51 µg/mL) and the solubility [8] was “Insoluble”.

Work on `CCn1cc(C(=O)O)c(=O)c2cc([N+](=O)[O-])c3cccnc3c21` yielded an MIC90 [1] of 5.84 µM (≈ 1.83 µg/mL), an MIC90 [2] of 21.4 µM (≈ 6.69 µg/mL) and an MIC90 (Mycolicibacterium aurum) of 10.7 µM (≈ 3.34 µg/mL). The MIC90 (Mycobacterium marinum) was 1.3 µM (≈ 0.407 µg/mL), the MIC90 (Pseudomonas aeruginosa) was greater than 100 µM and the MIC90 (Acinetobacter baumannii) was 93.4 µM (≈ 29.2 µg/mL). For the same compound, the MIC90 (Klebsiella aerogenes) was 42.7 µM (≈ 13.4 µg/mL), the MIC90 (Enterobacter cloacae) was greater than 275 µM and the MIC90 (Staphylococcus aureus) was 10.7 µM (≈ 3.34 µg/mL). The MIC90 (Klebsiella pneumoniae) was greater than 275 µM, the Activity (Vero) was “Non-Toxic” and the Activity (Macrophage) was “Non-Toxic”. For the same compound, the Activity [3] was 4.19 log10CFU/ml, the Activity [4] was 3.69 log10CFU/ml and the Activity [5] was 3.21 log10CFU/ml. The Activity [6] was 3.24 log10CFU/ml and the solubility [8] was “Insoluble”.

For `CCOC(=O)c1c[nH]c2c(ccc3ccc[n+]([O-])c32)c1=O`, the MIC90 [1] was 204 µM (≈ 58 µg/mL) and the solubility [8] was “Insoluble”.

With `CCOC(=O)c1cn(CC)c2c(cc(N)c3cccnc32)c1=O` the MIC90 [1] was 41.9 µM (≈ 13 µg/mL) and the solubility [8] was “Insoluble”.
